Measurements reported in the EternaBench riboswitch data.

System: MS2 coat protein
Assay: apparent Kd, MS2 coat protein; higher = weaker binding; RNA-MaP array; FMN 200 µM where present
Procedure, shortened: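 Green signal from SNAP-549-labelled MS2 coat protein was normalised to red-channel RNA signal and to the median Fmax of control clusters. The protein was titrated from 0.7 or 1.5 nM, doubling to 3 µM, without and then with constant ligand, over designs transcribed by stalled E. coli RNA polymerase on Illumina sequencing-chip clusters, in 100 mM Tris-HCl pH 7.5, 80 mM KCl, 4 mM MgCl2, BSA, DTT, yeast tRNA and Tween-20. The apparent Kd is the median of filtered per-cluster binding-curve fits.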

[1] = designed as: ON switch for flavin mononucleotide, no ligand
[2] = ligand present: flavin mononucleotide, designed as: ON switch for flavin mononucleotide
[3] = designed as: OFF switch for flavin mononucleotide, no ligand
[4] = ligand present: flavin mononucleotide, designed as: OFF switch for flavin mononucleotide

Sequence | apparent Kd [1] [nM] | apparent Kd [2] [nM] | apparent Kd [3] [nM] | apparent Kd [4] [nM]
GGCACCAUCACAGGAUAUGCUUUCCUUUGGGAAGCAGAAGGGUGUAACAUGAGGAUCACCCAUGUGGUGCCAGGGCGUGAGCCC | 164 | 14 | – | –
UAUUAAUACGAAGGAUAUGGUUACAUGAGGAUCACCCAUGUAUGUAUUUUGAUCUAAUUAUUUAACCAGAAGGUCGAAUAUAAA | – | – | 35.5 | 78.5
UACGUACAGAAGUACGCCGGGUCCAGAAGGGACAUGAGGAUCACCCAUGUACCGUUGAUUGCUUGUCAGGAUAUGGACCCGGCC | – | – | 7.1 | 27.4
CACUGCAAUGUAGGAUAUCGACUGGAAUACAGUCGAGAAGGACAUGAGGAUCACCCAUGUACUAUGAGUGAAUAAUAAGCAGUG | – | – | 88.9 | 834
ACCAGAACAUGAGGAUCACCCAUGUAUCUAUACCAAGCGACACAGGAUAUACAAAGCGAAAGCGGGUAGAAGGGUGAUCAUGCA | 63.5 | 182 | – | –
GCCAUCGCAUGAGGAUAUGCUCCCGUUUCGGGAGCAGAAGGCAUGUCACAAGACAUGAGGAUCACCCAUGUAGAUAAGAUGGCA | 257 | 9.49 | – | –
CUUAUGUGAGGAUAUCAGUAGUAAUACAAUAGUAUUACUACUGAGAAGGCACAUGAGGAUCACCCAUGUUCCUU | – | – | 28.1 | 131
AUCAGCUCGUCAGGAUAUACGUCACUGCGCCAGCAGUGUGGUAAGAUCACAUGAGGAUCACCCAUGUAGAAGGGACGAGCUGAU | – | – | 15 | 242
GGAGCUCCUGACAUGAGGAUCACCCAUGUUCACUUAUUAAAUCAGGAUAUCGUCGCGAAACGCGACGAGAAGGGAUAUGCUCCU | 7.55 | 7.05 | – | –
AAAAGCUCAGGAUAUACGGUCUGUUGUUGAGAAAUAUCGAAACAUGAGGAUCACCCAUGUAGAAGGGAGCGAAA | – | – | 223 | 599
CCGAAUAUGCAGGAUAUCGUAUCGGAAACGAUACGAGAAGGGCAAACAUGAGGAUCACCCAUGUUCCUUAACGG | – | – | 18.6 | 20.2
AUAUAUACCCAGAAGGUGCCAGCGAGAGCUGCACAUGAGGAUCACCCAUGUUGUCGGUGACGACGCAAGGAUAUGGGUAUAUAU | 25.2 | 7.86 | – | –
AUUGUUAAGGUAGGAUAUAGUAAAAUGAUUUAAUUAGAAGGAUCUCACAUGAGGAUCACCCAUGUAAUAGGAUUACCCAUGUAU | – | – | 32.8 | 23.6
GAUGCGAAUGUGAGGAUAUCGGAGUAUUUAAACUCUGAGAAGGCACAUGAGGAUCACCCAUGUCCGUGCGUCUA | – | – | 506 | 130
UUGAUAAGGAGAGGAUAUUGACAUGAGGAUCACCCAUGUACAUGGGAGUGUUUACUGAAUUCUUACGAGAAGGCUUACAUAUUU | – | – | 245 | 166
CCAUCGAGUGUGAGGAUAUGCUGGUCCUUGGAUCAGCAGAAGGCACAUGAGGAUCACCCAUGUGGAGACGGUGG | – | – | 60.1 | 286
GAGUAGUUGGAAGGAUAUCGAUUGUUAUAGAAUCGAGAAGGUCCUAACAUGAGGAUCACCCAUGUAGGACUAUUCCUGUGUAUC | 11.3 | 9.64 | – | –
GCUUGUAGAGGAUAUACGAGGGCCCGAGCGGAUAACACCGCACAUGAGGAUCACCCAUGUAGAAGGCUACCACC | – | – | 25.3 | 284
AAGGAUAGAGGAUAUACAUAGAUACAGAUUCGUGUAGUCCUACAUGAGGAUCACCCAUGUAGAAGGCUAUCCUA | – | – | 11.8 | 22.9
AAGUCUGGACGAGGAUAUCAGUUGUAUCUGGCGUCAACAUGAGGAUCACCCAUGUUGCUAUAGGGUGAGAAGGCGUUUGGGCAA | 92.6 | 22.8 | – | –
UCUUAUUGAGGAUAUACAUUAAUUUACAUGAGGAUCACCCAUGUUCUUCAAUGUAUAUAUGUAGAAGGCAGAAGAA | – | – | 18.5 | 42
CCUGCGGACAAAGGAUAUUGCGGUGGCCGGCUCAGUAAAUCUAGCCAACAUGAGGAUCACCCAUGUAAGAAGGUUGCCGUUGGU | – | – | 19.1 | 35.1
AACGGAAUGUAGAAGGGUGACAUGAGGAUCACCCAUGUUCACAUGCGUAUUAAAGUAUGUGAACCACAGGAUAUACUGUCCGUG | 56.8 | 130 | – | –
CUACUCGUUGUGAGGAUAUCGUUUUCGUCACGGAUCGAGAAGGCACAUGAGGAUCACCCAUGUUUGAUGUGGAU | – | – | 32.1 | 79.7
AGUGUCAUCGAGAAGGCCUCAACAUGAGGAUCACCCAUGUUGCAAAAUGGGAGGAUAUCGCGCGUUAAAAUACGUUUCGUAGCA | 42.4 | 16.7 | – | –
CUUGCGCGCUCGCCACUUUUCCCACAUGAGGAUCACCCAUGUCAGGAUAUACGUACCGAAAUGGCGUAGAAGGGACACGGGUUA | – | – | 166 | 131
ACUGUGCAUUAGAAGGGUGCGCGGCAAUCGCGCACAGGAUAUGAUGACAUGAGGAUCACCCAUGUCUGUGUUACCUGGGUGUCG | – | – | 19.1 | 135
UCCUCCGCAGGAUAUACAUGGGCGCCCGUCUUCAACCAUUAACAUGAGGAUCACCCAUGUAGAAGGGCGUCUCU | – | – | 16.1 | 15.5

Sequence | apparent Kd [1] [nM] | apparent Kd [2] [nM] | apparent Kd [3] [nM] | apparent Kd [4] [nM]
ACAGGUGCAGGAUAUACAAUCGUGCUUCGGCACGUAAGAUCACAUGAGGAUCACCCAUGUAGAAGGGCACCUGU | – | – | 44.9 | 447
AUAAAACAUGAGGAUCACCCAUGUAGACAUAUGGGAGGAUAUACUAGAUCGAAAGAUCUAGUAGAAGGCCUUUAUG | 44.2 | 20.8 | – | –
GCAGUACGCCUGGCAAUUUGCAAGCAGGAUAUCAGGCACCGUGGGACAUGAGGAUCACCCAUGUCUGAGAAGGGCUGGAGUUGC | – | – | 10.7 | 23.1
GGGAGUCUACAUGAGGAUCACCCAUGUGGUCCAGCAGGAACACAGGAUAUCCAAUGAGAUUCUCGGGAGAAGGGUGAAUGCUUA | 107 | 174 | – | –
CGUGAGUCAGGAUAUUAGUAGUGUGUGGAUACAUAUAUUGCUGAGAAGGGACAUGAGGAUCACCCAUGUAUACG | – | – | 32 | 37.1
UUUUUAUAAGAGAAGGAGGACUUCAUGAGGAUCACCCAUGUGUUAGUACUUAGGAUAUUUGAUAACAUGAGGAUCACCCAUGUC | 31.4 | 28.1 | – | –
UGAUACAUGAGGAUCUCCCAUGACAUGAGGAUCACCCAUGUGCAGGAUAUACGUGUUAUAAUAUAGUAGAAGGGCAGUCUAUGU | – | – | 133 | 199
UAGAAUCGAGGAUAUACAUGAGGAUCACCCAUGUGUUGCCGCAUGAUGUGAUCGUCAGGUAGAAGGCGAUUAUA | – | – | 25.4 | 18.7
UAUUAACACGAAGGAUAUGCUUACAUGAGGAUCACCCAUGUAUGUAUAUUGAUCCAGAGUUUUGAGCAGAAGGUCGUGAGUAAA | – | – | 32.2 | 153
AAAUCGAGUGUAGGAUAUGCACAGUUUGACCGUGCAGAAGGACACAUGAGGAUCACCCAUGUUAGCUCAUGGGCGGUGACUUAG | – | – | 92.2 | 82.2
UUGCUGCGGAAGUUCGGCUCUCGCGAGGAUAUACCUACAGGGCCACAUGAGGAUCACCCAUGUACGUAGAAGGCGCGACAGAAA | – | – | 15.8 | 48
CACGUCUGAGGAUAUCGUUUUUUGUACAUGAGGAUCACCCAUGUCCAAUUUUGUAUAUUACGAGAAGGCAGUGGAA | – | – | 12.9 | 19.7
UACGCCAGUGAGAAGGCAUGUUCACAUGAGGAUCACCCAUGUAUACUCAUGAGGAUAUCAAAUGCGGACCAAAAUAAAAUUUGA | 313 | 22.2 | – | –
UAGAUGGGAGGAUAUGCGUAGAUGCGGAUUCGUGUGGUGCUACAUGAGGAUCACCCAUGUAGAAGGCCCGUCUU | – | – | 14.4 | 22
AUACUCAUGUAAGGAUAUGCAGCCGUCUCGGCUGCAGAAGGUACUAUAAUACAUGAGGAUCACCCAUGUCUCUCGCAUUGCGAG | 562 | 93.7 | – | –
CUAUGCGGAAUAGGAUAUUCAUUCAUGAGGAUAGAAGAAGGGUUACAUGAGGAUCACCCAUGUAUACACAUGAGGAUCCCUUAG | – | – | 150 | 156
CGUUGUUCCGCAGGAUAUGCAUUGGAUUACAAUGCAGAAGGGCGAUAACAUGAGGAUCACCCAUGUGUGGACAAUAAGGAAGAG | 811 | 62.1 | – | –
CCUUUGAAGAUCCAAAAUUUCAACAUGAGGAUCACCCAUGUGCAGGAUAUCGUGCCAGUGAUGUACGAGAAGGGCAGACUCUGC | – | – | 176 | 177
AUUAUGUUAGGAUAUGCUUAUGGUGGAUAAUCAGAUAUGAUGCAGAAGGGACAUGAGGAUCACCCAUGUACUGU | – | – | 20.8 | 23.6
ACUUGUGAAGGAUAUACUGGCGACAUGCGCUCAACACGCGCACAUGAGGAUCACCCAUGUAGAAGGUCAAACAU | – | – | 24.7 | 34.8
GCAGAUCAAGUGAGGAUAUCGUCUACCUCGGUAGACGAGAAGGCACAUGAGGAUCACCCAUGUGAUUGAUCUGC | – | – | 17.6 | 23.6
ACUAGAUGCGUGCAAUAACACAUGAGGAUCACCCAUGUGACACAGGAUAUAACCAGAUCAGAAAGUUAGAAGGGUGAGCACGCA | 29.6 | 18.9 | – | –
GGAGAUUACUCAGGAUAUCGCUAGACCUACAUGAGGAUCACCCAUGUGGGUGACGCGGUGGGCUACGAGAAGGGAGAAGUGCCC | – | – | 8.9 | 8.53
GCGGUUACGGUUGGCACUUAGCGAGAGGAUAUGGAAAACAAGACAUGAGGAUCACCCAUGUACUAUCAGAAGGCUCGAGCACGC | 7.76 | 5.8 | – | –
GGUGCAUAUGAGAAGGCGAUCAUGAAACAUGAUCGAGGAUAUCAUGUAAACAUGAGGAUCACCCAUGUAUGGGAAUAUUGCACC | 176 | 12.6 | – | –
AGAUAUGAUGCAGGAUAUCUAUCUUGAAUGAGGAGAGAAGGGCAAGCAGAGAGAUAAGCCUUAUUACAUGAGGAUCACCCAUGU | – | – | 10.3 | 8.56
GGACGUCACAUUUACAUGAGGAUCACCCAUGUCUCUUGACAUGAGGAUAUGUAUACGAAUCGUAUACAGAAGGCAUGGACGUCC | 1100 | 153 | – | –
